According to the RNAGym collection of RNA variant scans (doi:10.1126/science.aae0568):
Fewer inactive variants are shown than the library holds.

B1: tRNA (parent)
chain: GUUCCGUUGGCGUAAUGGUAACGCGUCUCCCUCCUAAGGAGAAGACUGCGGGUUCGAGUCCCGUACGGAACG

Variants of: B1
Test: yeast fitness relative to wild type (ratio to wild type); higher = fitter; tRNA-Arg(CCU), competitive growth, 37 C, YPD
Outline: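 Amplicons of the tRNA-Arg(CCU) gene were sequenced, 100-nucleotide paired-end, from the start population and from each end population of a pooled yeast competition. The competition, in six parallel replicates, lasted 24 hours in YPD at 37°C. Fitness relative to wild type was calculated from changes in genotype frequencies. Genotypes had to have ≥ 100 starting reads, and estimates < 0.5 were set to 0.5.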

Variant	yeast fitness
GUUCUGUUGGCGUAAUGAUAACGCGUCUCCCUCCUAAGGUGAAGACCGCGGGCUCGAGUCCCGUACGAAACG [C5U G18A A40U U47C U53C G68A]	≤ 0.5
GUUCUGUUGGCGUAAUGAUAACGCGUCUCACUCCUAAGGAGAAGACUGCGGGUUCGAAUCCCGUACGUAACG [C5U G18A C30A G58A G68U]	0.581
GUUCUGUUGGCGUAAUGAUAACGCCUCUCCCUCCUAAGGAGAAGACUGCGGGUUCGAGUCCCGUACGGCACG [C5U G18A G25C A69C]	≤ 0.5
GUUCUGUUGGCGUAAUGAUAACGCGUCUCCCUCCUAAGGAGAACACUGCGGGUUCGAGUCCCGUACGGAACG [C5U G18A G44C]	0.638
GUUCUGUUGGCGUAAUGAUAACGCGUCACCCUCCUAAGGAGAAGACUGCGGGUUCAAGUCGCGUACGGAACG [C5U G18A U28A G56A C61G]	0.626
GUUCUGUUGGCGUAAUGCUAAUGCGUCUCCCUCCUAAGGAGAAGACUGCAGGUUCGAGUCCCGUACGGAACG [C5U G18C C22U G50A]	0.572
GUUCUGUUGGCGUAAUGCUAACGCGCCUCUGUCCUAAGGAGAAGACUGCGGGUUCGAGUCCCGUACGGACCG [C5U G18C U26C C30U C31G A70C]	≤ 0.5
GUUCUGUUGGCGUAAUGCUAACGCGGCUCCCUCCUAAGGAGAAGACUGCGGGUUCGAGUCCCGUACGGAACG [C5U G18C U26G]	≤ 0.5
GUUCUGUUGGCGUAAUGGUAACACCUCUCCCUCCUAAGGAGAAGACUGCGGGUUCGAGUCCCGUACGGAACG [C5U G23A G25C]	0.65
GUUCUGUUGGCGUAAUGGUAACGCAUCUCCCUCCUAAGGAGAAGACUGCGGGUUCGAGUCCCGUACGGAUCG [C5U G25A A70U]	1.05
GUUCUGUUGGCGUAAUGGUAACGCAUCUCCCUCCUAAGGAGAAGACUGAGGGUUCGAGUCCCGUACGGUACG [C5U G25A C49A A69U]	≤ 0.5
GUUCUGUUGGCGUAAUGGUAACGCAACUCCCUCCUAAGGAGAAGACUGCGGGUUCCAGUCCCGUCCGGAACG [C5U G25A U26A G56C A65C]	≤ 0.5
GUUCUGUUGGCGUAAUGGUAACGCAUCUCCCGCCUAAGGAGAAGACUGCGGGUUCGAGUCCCGUACGGAACG [C5U G25A U32G]	≤ 0.5
GUUCUGUUGGCGUAAUGGUAACGCCUCUCCCUCCUAAGGAGUAGACUGCGGGUUCGAGUCCCGUACGGAACG [C5U G25C A42U]	0.639
GUUCUGUUGGCGUAAUGGUAACGCCUCUCCCUCCUAAGGAGUAGACUGCGGGUUCGAGUCCCGUACGGUACG [C5U G25C A42U A69U]	≤ 0.5
GUUCUGUUGGCGUAAUGGUAACGCCUCUACCUCCUAAGGAGAAGACUGCGGGUUCGAGUCCCGUACGGAACG [C5U G25C C29A]	≤ 0.5
GUUCUGUUGGCGUAAUGGUAACGCGUCUCCCUCCUAACGAGAAGACUGCGGGUUCGAGUCCCGUUCGGAACG [C5U G38C A65U]	≤ 0.5
GUUCUGUUGGCGUAAUGGUAACGCGUCUCCCUCCUAACCGGAAAAGUGCGGAUUCGAGUCCCGUACGGAACG [C5U G38C G39C A40G G44A C46G G52A]	≤ 0.5
GUUCUGUUGGCGUAAUGGUAACGCGUCUCCCUCCUAACGACAAGACUGCGGGUUCGAGUGCCGUACGGAACG [C5U G38C G41C C60G]	≤ 0.5

Variant	yeast fitness
GUUCUGUUGGCGUAAUGGUAACGCGUCUCCCUCCUAACGAGAAGACUCCGGAUUCGAGUCCCGUACGGAACG [C5U G38C G48C G52A]	≤ 0.5
GUUCUGUUGGCGUAAUGGUAACGCGUCUCCCUCCUAAGAAGAAGACUGCGGGUUCGAGUCCCGUACGGAACG [C5U G39A]	0.938
GUUCUGUUGGCGUAAUGGUAACGCGUCUCCCUCCUAAGAAGAAGCCUGCGGGUUCGAGUCCCGUACGGAACG [C5U G39A A45C]	0.76
GUUCUGUUGGCGUAAUGGUAACGCGUCUCCCUCCUAAGAAGAAGACUACGGGUUCGUGUCCCGUACGGAACG [C5U G39A G48A A57U]	0.565
GUUCUGUUGGCGUAAUGGUAACGCGUCUCCCUCCUAAGUAGAAGACUGCGGGUUCGAGUCCCGUACGGAACG [C5U G39U]	0.823
GUUCUGUUGGCGUAAUGGUAACGCGUCUCCCUCCUAAGGAAAAGACUGCGGGUUCGAGUCCCGUACGGAACG [C5U G41A]	0.906
GUUCUGUUGGCGUAAUGGUAACGCGUCUCCCUCCUAAGGAAAAGACUGCGGGUUGGAGUCCCGUAUGGAACG [C5U G41A C55G C66U]	≤ 0.5
GUUCUGUUGGCGUAAUGGUAACGCGUCUCCCUCCUAAGGAAAAGACUGCGGAUUCGAGUCCCGUACGGAACG [C5U G41A G52A]	≤ 0.5
GUUCUGUUGGCGUAAUGGUAACGCGUCUCCCUCCUAAGGAAAAGACUGCGGCUUCGAGUCCCGUACGGAACG [C5U G41A G52C]	≤ 0.5
GUUCUGUUGGCGUAAUGGUAACGCGUCUCCCUCCUAAGGAGAAAACUGCGGGUUCGAGUCCCGUACGGAACG [C5U G44A]	1.08
GUUCUGUUGGCGUAAUGGUAACGCGUCUCCCUCCUAAGGAGAAAACUGCGGGUUUGAGUCCCGUACGGAACG [C5U G44A C55U]	0.629
GUUCUGUUGGCGUAAUGGUAACGCGUCUCCCUCCUAAGGAGAACUCUGCGGGUUCGAGUCCCGUACGGAACG [C5U G44C A45U]	0.657
GUUCUGUUGGCGUAAUGGUAACGCGUCUCCCUCCUAAGGAGAACACUGCGGGUUCGAGUCUCGUACGGAACG [C5U G44C C61U]	0.702
GUUCUGUUGGCGUAAUGGUAACGCGUCUCCCUCCUAAGGAGAACACUGCGGGUUCGAGUCCCGUACGCAACG [C5U G44C G68C]	0.697
GUUCUGUUGGCGUAAUGGUAACGCGUCUCCCUCCUAAGGAGAAGACUACGGGUUCGAGUCCCGUACGGAACG [C5U G48A]	0.891
GUUCUGUUGGCGUAAUGGUAACGCGUCUCCCUCCUAAGGAGAAGACUACGGGUUCGAGUCCCGUACGGCACG [C5U G48A A69C]	0.758
GUUCUGUUGGCGUAAUGGUAACGCGUCUCCCUCCUAAGGAGAAGACUACGGGUUUGAGUCCCGUACGGAACG [C5U G48A C55U]	0.558
GUUCUGUUGGCGUAAUGGUAACGCGUCUCCCUCCUAAGGAGAAGACUACGGGUUUGAGUCCCGUCCGGAACG [C5U G48A C55U A65C]	0.556
GUUCUGUUGGCGUAAUGGUAACGCGUCUCCCUCCUAAGGAGAAGACUACGGGUUUGAGUCCCGUAUGGAACG [C5U G48A C55U C66U]	0.521
